Activity calls are given as the source filed them. No cut-off for these calls is given here.
How the values were obtained:
[1] = molecular target: DNA-PK/Ku70/Ku85 (Homo sapiens) (UniProt P78527+P12956+P13010); assay: Inhibition of DNAPK ATP labeling site harbouring EHPFLVKGGEDLR in human Huh-7 cell lysate at 1 uM by KiNativ Profiling analysis relative to control; format: subcellular
[2] = molecular target: Cyclin-dependent kinase 12 (Homo sapiens) (UniProt Q9NYV4); assay: Inhibition of CRK7 Lys2 labeling site in human Huh-7 cell lysate at 1 uM by KiNativ Profiling analysis relative to control; format: subcellular
[3] = molecular target: T1, Serine/threonine-protein kinase Sgk3 (Homo sapiens) (UniProt Q96BR1); assay: Inhibition of SGK3 Lys2 labeling site in human Huh-7 cell lysate at 1 uM by KiNativ Profiling analysis relative to control; format: subcellular
T1 sequence (whole entry): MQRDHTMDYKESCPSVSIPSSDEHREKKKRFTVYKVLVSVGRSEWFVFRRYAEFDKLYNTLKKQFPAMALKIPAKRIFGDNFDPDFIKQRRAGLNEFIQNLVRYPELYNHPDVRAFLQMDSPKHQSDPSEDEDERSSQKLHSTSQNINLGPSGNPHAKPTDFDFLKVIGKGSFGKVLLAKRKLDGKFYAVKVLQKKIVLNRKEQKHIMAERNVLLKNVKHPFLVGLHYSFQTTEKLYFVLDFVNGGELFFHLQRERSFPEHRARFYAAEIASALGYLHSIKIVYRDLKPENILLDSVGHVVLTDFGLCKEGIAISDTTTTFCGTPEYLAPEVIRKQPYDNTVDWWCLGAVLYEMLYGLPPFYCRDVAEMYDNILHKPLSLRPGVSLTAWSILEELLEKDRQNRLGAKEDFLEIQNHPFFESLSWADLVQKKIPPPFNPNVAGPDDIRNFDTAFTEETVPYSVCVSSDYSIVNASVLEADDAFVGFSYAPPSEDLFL

[4] = molecular target: Mitogen-activated protein kinase 7 (Homo sapiens) (UniProt Q13164); assay: Inhibition of Erk5 K2 labeling site in human Huh-7 cells at 1 uM by KiNativ Profiling analysis relative to control; format: cell-based
Chain of Mitogen-activated protein kinase 7 (Homo sapiens) (Q13164 2-816 limits assumed): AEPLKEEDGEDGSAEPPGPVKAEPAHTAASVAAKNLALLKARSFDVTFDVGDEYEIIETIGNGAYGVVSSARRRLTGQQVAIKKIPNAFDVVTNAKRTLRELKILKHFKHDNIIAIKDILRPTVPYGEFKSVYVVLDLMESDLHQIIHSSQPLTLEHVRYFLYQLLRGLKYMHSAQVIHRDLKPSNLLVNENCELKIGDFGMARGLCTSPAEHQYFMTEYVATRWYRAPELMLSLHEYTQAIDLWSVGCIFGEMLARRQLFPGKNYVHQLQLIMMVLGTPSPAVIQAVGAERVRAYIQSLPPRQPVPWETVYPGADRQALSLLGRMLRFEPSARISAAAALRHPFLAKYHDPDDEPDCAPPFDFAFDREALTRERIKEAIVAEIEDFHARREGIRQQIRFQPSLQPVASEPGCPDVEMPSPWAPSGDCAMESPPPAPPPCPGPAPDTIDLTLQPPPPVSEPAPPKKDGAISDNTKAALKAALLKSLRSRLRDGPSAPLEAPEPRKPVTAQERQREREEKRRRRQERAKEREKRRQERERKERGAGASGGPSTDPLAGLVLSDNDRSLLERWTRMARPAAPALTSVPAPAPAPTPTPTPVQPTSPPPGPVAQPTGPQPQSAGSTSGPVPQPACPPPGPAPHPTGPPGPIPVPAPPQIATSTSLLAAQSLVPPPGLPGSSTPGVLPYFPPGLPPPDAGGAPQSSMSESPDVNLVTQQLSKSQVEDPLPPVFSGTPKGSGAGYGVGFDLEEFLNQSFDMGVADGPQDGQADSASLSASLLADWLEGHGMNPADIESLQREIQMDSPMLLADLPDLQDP

[5] = molecular target: T1, Serine/threonine-protein kinase Sgk3 (Homo sapiens); assay: Inhibition of SGK3 Lys1 labeling site in human A-375 cells at 0.05 uM by KiNativ Profiling analysis relative to control; format: cell-based
[6] = molecular target: Serine/threonine-protein kinase PLK1 (Homo sapiens) (UniProt P53350); assay: Inhibition of PLK1 Lys2 labeling site in human A-375 cells at 5 uM by KiNativ Profiling analysis relative to control; format: cell-based
Chain of Serine/threonine-protein kinase PLK1 (Homo sapiens) (P53350 whole entry): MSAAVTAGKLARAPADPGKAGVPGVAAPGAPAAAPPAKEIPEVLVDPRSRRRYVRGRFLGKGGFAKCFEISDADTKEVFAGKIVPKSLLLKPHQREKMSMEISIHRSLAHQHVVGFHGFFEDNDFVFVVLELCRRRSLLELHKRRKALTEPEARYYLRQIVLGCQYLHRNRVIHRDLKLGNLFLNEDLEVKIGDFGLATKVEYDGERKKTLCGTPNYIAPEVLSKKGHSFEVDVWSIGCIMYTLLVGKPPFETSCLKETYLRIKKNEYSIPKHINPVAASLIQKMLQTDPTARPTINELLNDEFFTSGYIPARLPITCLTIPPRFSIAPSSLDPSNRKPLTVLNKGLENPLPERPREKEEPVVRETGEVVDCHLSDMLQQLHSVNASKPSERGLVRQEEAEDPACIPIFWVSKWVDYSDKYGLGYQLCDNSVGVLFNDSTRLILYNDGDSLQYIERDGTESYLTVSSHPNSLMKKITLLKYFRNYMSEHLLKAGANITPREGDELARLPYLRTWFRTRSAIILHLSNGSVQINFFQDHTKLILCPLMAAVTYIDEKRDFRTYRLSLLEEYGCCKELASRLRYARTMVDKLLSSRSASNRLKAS

[7] = molecular target: RAC-alpha serine/threonine-protein kinase (Homo sapiens) (UniProt P31749); assay: Inhibition of AKT1 (unknown origin) at 10 uM by Ambit Kinomescan binding assay
Chain of RAC-alpha serine/threonine-protein kinase (Homo sapiens) (P31749 whole entry): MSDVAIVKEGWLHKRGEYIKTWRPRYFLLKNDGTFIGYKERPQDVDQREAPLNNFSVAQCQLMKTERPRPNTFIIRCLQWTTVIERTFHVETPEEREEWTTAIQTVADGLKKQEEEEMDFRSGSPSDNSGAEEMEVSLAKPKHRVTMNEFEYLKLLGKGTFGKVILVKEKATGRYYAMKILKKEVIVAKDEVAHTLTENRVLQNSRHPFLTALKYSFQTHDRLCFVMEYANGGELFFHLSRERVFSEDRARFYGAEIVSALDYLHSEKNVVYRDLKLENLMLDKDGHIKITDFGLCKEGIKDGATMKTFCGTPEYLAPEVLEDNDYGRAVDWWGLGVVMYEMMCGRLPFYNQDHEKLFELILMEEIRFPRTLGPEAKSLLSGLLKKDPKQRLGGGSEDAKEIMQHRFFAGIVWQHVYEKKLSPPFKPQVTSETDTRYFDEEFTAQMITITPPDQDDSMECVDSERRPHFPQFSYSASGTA

[8] = molecular target: Serine/threonine-protein kinase 26 (Homo sapiens) (UniProt Q9P289); assay: Inhibition of MST4 ATP labeling site in human Huh-7 cells at 1 uM by KiNativ Profiling analysis relative to control; format: cell-based
Chain of Serine/threonine-protein kinase 26 (Homo sapiens) (Q9P289 2-416 limits assumed): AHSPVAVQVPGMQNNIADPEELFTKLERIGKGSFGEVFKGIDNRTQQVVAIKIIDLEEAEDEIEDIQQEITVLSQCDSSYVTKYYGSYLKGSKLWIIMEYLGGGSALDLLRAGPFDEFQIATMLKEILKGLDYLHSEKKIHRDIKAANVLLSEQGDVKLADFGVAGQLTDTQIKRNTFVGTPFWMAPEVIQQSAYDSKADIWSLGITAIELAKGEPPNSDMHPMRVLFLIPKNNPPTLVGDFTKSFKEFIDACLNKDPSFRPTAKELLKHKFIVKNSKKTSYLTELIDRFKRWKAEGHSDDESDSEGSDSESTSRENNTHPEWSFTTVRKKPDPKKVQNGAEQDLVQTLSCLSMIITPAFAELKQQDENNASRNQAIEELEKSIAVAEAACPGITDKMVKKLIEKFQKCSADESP

[9] = molecular target: Cyclin-dependent kinase 14 (Homo sapiens) (UniProt O94921); assay: Inhibition of PFTAIRE1 Lys2 labeling site in human A-375 cells at 5 uM by KiNativ Profiling analysis relative to control
Chain of Cyclin-dependent kinase 14 (Homo sapiens) (O94921 whole entry, looked up): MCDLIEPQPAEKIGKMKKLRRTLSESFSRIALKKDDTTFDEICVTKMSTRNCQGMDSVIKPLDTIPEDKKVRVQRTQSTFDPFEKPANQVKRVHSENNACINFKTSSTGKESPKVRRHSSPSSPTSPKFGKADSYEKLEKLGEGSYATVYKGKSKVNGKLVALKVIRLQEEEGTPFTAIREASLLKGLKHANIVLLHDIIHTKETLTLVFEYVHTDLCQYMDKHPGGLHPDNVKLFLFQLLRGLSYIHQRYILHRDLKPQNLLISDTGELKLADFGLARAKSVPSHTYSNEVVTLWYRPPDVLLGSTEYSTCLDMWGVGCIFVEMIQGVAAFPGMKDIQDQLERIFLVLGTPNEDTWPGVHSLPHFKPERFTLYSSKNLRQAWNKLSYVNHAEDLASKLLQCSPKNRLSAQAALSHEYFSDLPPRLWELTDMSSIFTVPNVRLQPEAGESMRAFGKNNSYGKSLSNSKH

[10] = molecular target: T2, Serine/threonine-protein kinase D3 (Homo sapiens) (UniProt O94806); assay: Inhibition of PRKD3 (unknown origin) at 10 uM by Ambit Kinomescan binding assay
T2 sequence (whole entry): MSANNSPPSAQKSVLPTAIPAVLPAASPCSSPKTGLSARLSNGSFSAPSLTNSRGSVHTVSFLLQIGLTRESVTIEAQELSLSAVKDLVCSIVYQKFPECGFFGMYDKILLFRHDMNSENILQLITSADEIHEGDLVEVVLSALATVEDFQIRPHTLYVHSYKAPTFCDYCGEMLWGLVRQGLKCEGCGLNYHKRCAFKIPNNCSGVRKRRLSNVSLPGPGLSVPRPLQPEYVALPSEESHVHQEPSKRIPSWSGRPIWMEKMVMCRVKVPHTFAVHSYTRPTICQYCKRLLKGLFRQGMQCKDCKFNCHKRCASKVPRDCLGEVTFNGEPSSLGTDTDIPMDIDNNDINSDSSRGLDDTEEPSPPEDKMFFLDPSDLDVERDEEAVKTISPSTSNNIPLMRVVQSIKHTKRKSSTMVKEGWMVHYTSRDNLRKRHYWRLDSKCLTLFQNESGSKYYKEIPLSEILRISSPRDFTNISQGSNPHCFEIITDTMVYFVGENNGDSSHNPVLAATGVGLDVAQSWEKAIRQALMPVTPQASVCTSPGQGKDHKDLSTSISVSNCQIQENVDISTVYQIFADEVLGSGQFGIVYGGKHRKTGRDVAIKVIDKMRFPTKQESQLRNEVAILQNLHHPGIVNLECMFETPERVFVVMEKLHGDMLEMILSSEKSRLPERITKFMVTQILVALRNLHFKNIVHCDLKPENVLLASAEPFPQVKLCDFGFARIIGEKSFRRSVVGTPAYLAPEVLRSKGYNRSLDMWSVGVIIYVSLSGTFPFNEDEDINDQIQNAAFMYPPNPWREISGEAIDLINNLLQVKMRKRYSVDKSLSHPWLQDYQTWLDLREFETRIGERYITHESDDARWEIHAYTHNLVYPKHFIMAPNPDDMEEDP

[11] = molecular target: Tyrosine-protein kinase JAK1 (Homo sapiens) (UniProt P23458); assay: Inhibition of JAK1 in human A-375 cells at 0.05 uM by KiNativ Profiling analysis relative to control; format: cell-based
Chain of Tyrosine-protein kinase JAK1 (Homo sapiens) (P23458 whole entry): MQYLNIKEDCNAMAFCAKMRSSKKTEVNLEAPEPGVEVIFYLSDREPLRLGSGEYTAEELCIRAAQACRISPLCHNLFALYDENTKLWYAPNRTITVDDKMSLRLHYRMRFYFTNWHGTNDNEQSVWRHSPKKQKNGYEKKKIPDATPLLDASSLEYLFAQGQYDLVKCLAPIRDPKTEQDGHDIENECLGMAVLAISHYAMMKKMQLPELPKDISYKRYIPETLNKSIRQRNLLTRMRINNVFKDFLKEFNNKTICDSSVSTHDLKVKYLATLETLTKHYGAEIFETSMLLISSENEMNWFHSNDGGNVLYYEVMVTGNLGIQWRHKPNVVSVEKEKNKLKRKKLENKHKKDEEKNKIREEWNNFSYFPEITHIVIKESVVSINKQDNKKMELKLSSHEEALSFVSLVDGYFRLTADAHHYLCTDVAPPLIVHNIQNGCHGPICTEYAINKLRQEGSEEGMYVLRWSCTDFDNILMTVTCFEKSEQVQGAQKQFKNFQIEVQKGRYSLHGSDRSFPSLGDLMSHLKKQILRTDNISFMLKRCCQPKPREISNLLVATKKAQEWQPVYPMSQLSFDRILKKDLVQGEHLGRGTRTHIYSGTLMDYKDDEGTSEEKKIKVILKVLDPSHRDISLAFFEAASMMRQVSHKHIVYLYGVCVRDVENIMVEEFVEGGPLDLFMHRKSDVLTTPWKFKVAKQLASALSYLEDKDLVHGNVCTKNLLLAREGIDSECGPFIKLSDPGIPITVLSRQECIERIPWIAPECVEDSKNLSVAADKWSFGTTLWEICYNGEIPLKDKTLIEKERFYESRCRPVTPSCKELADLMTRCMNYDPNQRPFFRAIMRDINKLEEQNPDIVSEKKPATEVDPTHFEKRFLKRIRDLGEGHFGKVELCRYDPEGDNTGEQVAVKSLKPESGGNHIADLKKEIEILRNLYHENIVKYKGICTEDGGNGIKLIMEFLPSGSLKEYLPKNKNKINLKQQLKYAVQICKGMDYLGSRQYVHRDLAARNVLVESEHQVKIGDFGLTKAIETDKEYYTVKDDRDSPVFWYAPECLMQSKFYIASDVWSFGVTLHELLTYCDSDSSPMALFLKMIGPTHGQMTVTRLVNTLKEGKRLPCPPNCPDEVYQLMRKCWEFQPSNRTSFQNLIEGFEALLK

[12] = molecular target: Mitogen-activated protein kinase kinase kinase 12 (Homo sapiens) (UniProt Q12852); assay: Inhibition of DLK (unknown origin) at 1 uM by Ambit Kinomescan binding assay relative to control
[13] = molecular target: Serine/threonine-protein kinase 17A (Homo sapiens) (UniProt Q9UEE5); assay: Inhibition of DRAK1 (unknown origin) at 1 uM by Ambit Kinomescan binding assay relative to control; values are per cent of control
[14] = molecular target: Cyclin-dependent kinase 9 (Homo sapiens) (UniProt P50750); assay: Inhibition of CDK9 Lys2 labeling site in human A-375 cells at 0.5 uM by KiNativ Profiling analysis relative to control; format: cell-based
[15] = molecular target: Focal adhesion kinase 1 (Homo sapiens) (UniProt Q05397); assay: Inhibition of FAK (unknown origin) at 1 uM by Ambit Kinomescan binding assay relative to control
Chain of Focal adhesion kinase 1 (Homo sapiens) (Q05397 2-1052 limits assumed): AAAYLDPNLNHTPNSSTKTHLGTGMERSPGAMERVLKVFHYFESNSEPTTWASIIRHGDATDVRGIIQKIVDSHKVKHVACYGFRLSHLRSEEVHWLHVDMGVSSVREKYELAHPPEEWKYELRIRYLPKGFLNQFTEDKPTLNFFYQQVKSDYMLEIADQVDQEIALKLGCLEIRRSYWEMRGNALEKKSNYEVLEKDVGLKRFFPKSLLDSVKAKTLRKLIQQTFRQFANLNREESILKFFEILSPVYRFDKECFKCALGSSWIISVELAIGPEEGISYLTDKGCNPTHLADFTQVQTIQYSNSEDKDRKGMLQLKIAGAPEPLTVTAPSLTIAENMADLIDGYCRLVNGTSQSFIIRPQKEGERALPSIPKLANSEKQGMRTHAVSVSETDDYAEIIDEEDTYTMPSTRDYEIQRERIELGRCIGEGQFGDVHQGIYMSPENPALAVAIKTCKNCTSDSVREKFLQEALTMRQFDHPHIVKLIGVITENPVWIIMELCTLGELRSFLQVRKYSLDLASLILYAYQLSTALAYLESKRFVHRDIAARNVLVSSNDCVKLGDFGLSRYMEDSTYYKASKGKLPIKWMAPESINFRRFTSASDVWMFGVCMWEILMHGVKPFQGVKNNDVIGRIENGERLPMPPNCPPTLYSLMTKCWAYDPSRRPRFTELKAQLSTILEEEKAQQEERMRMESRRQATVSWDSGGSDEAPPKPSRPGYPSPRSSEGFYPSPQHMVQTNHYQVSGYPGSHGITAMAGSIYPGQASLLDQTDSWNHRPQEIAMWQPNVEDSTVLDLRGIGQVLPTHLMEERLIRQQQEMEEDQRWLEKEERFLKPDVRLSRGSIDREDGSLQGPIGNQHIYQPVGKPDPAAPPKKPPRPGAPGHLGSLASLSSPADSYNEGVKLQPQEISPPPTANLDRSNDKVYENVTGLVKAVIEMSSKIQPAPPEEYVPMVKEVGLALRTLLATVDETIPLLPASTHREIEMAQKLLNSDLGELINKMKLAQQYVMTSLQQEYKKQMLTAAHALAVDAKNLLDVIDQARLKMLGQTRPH
Outline: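 In vitro ATP-site competition binding assay against a panel of over 420 kinases (KinomeScan), with compound tested at 10 or 1 μM.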

[16] = molecular target: Serine/threonine-protein kinase 4 (Homo sapiens) (UniProt Q13043); assay: Inhibition of MST1 Lys2 labeling site harbouring DIKAGNILLNTEGHAK in human A-375 cells at 0.5 uM by KiNativ Profiling analysis relative to control
[17] = molecular target: Receptor tyrosine-protein kinase erbB-3 (Homo sapiens) (UniProt P21860); assay: Inhibition of HER3/ErbB3 Lys1 labeling site in human A-375 cells at 5 uM by KiNativ Profiling analysis relative to control; format: cell-based

## CNc1cc(Oc2cc(C(=O)Nc3cc(N4CCN(C)CC4)cc(C(F)(F)F)c3)ccc2C)ncn1
[1]
  inhibition: -6.7%
[2]
  inhibition: -8.3%
[3]
  inhibition: 13.3%

## CCN1CCN(Cc2ccc(NC(=O)c3ccc(C)c(Oc4ccnc5[nH]ccc45)c3)cc2C(F)(F)F)CC1
[4]
  inhibition: 14.6%
[5]
  inhibition: 3.5%
[6]
  inhibition: 17.6%
[7]
  inhibition: inactive
[8]
  inhibition: 18%
[9]
  inhibition: 77.8%
[10]
  inhibition: inactive

## CCN1CCN(Cc2ccc(NC(=O)c3ccc(C)c(/C=C/c4cnc5[nH]ccc5c4OC)c3)cc2C(F)(F)F)CC1
[11]
  inhibition: 12.3%
[12]
  inhibition: 74%
[13]
  residual activity: 52%
[14]
  inhibition: 1.5%
[15]
  inhibition: 84%
[16]
  inhibition: -9.8%
[17]
  inhibition: -6.6%

Reference: ChEMBL document CHEMBL5696442, “Discovery of type II inhibitors of TGFβ-activated kinase 1 (TAK1) and mitogen-activated protein kinase kinase kinase kinase 2 (MAP4K2)” (J Med Chem, 2015)
